Reference: ChEMBL document CHEMBL2331091, “Synthesis and pharmacological evaluation of some novel 2-(5-hydroxy-5-trifluoromethyl-4,5-dihydropyrazol-1-yl)-4-(coumarin-3-yl)thiazoles” (2013)
Converted amounts (≈) assume the structure as drawn. The source made the active and inactive calls. The rule behind the calls is not given here.

What was measured:
Assay type in all cases: functional
Rattus norvegicus [1] = assay: Antiinflammatory activity in Wistar albino rat assessed as inhibition of carrageenan-induced paw edema at 10 mg/kg, po administered 30 mins prior to carrageenan challenge measured after 3 hrs by plethysmometer analysis
Rattus norvegicus [2] = assay: Antiinflammatory activity in Wistar albino rat assessed as inhibition of carrageenan-induced paw edema at 10 mg/kg, po administered 30 mins prior to carrageenan challenge measured after 2 hrs by plethysmometer analysis
Rattus norvegicus [3] = assay: Antiinflammatory activity in Wistar albino rat assessed as inhibition of carrageenan-induced paw edema at 10 mg/kg, po administered 30 mins prior to carrageenan challenge measured after 1 hr by plethysmometer analysis
Rattus norvegicus [4] = assay: Antiinflammatory activity in Wistar albino rat assessed as inhibition of carrageenan-induced paw edema at 10 mg/kg, po administered 30 mins prior to carrageenan challenge measured after 4 hrs by plethysmometer analysis
Staphylococcus aureus [5] = assay: Antibacterial activity against Staphylococcus aureus assessed as diameter of growth inhibition zone at 2 mg/ml at 37 degC after 24 hrs by agar well diffusion method; settings: read-out: DIZ
[6] = test system: Staphylococcus epidermidis; assay: Antibacterial activity against Staphylococcus epidermidis assessed as diameter of growth inhibition zone at 2 mg/ml at 37 degC after 24 hrs by agar well diffusion method; settings: read-out: DIZ
Proteus mirabilis [7] = assay: Antibacterial activity against Proteus mirabilis assessed as diameter of growth inhibition zone at 2 mg/ml at 37 degC after 24 hrs by agar well diffusion method; settings: for zone of inhibition at 2000 µg/mL: read-out: DIZ
[8] = test system: Staphylococcus epidermidis; assay: Antibacterial activity against Staphylococcus epidermidis assessed as growth inhibition at 37 degC after overnight incubation by agar well diffusion method
Escherichia coli [9] = assay: Antibacterial activity against Escherichia coli assessed as diameter of growth inhibition zone at 2 mg/ml at 37 degC after 24 hrs by agar well diffusion method; settings: for zone of inhibition at 2000 µg/mL: read-out: DIZ
Klebsiella aerogenes [10] = assay: Antibacterial activity against Klebsiella aerogenes assessed as diameter of growth inhibition zone at 2 mg/ml at 37 degC after 24 hrs by agar well diffusion method; settings: for zone of inhibition at 2000 µg/mL: read-out: DIZ
Staphylococcus aureus [11] = assay: Antibacterial activity against Staphylococcus aureus assessed as growth inhibition at 37 degC after overnight incubation by agar well diffusion method
Bacillus subtilis [12] = assay: Antibacterial activity against Bacillus subtilis assessed as diameter of growth inhibition zone at 2 mg/ml at 37 degC after 24 hrs by agar well diffusion method; settings: for zone of inhibition at 2000 µg/mL: read-out: DIZ
Pseudomonas aeruginosa [13] = assay: Antibacterial activity against Pseudomonas aeruginosa assessed as diameter of growth inhibition zone at 2 mg/ml at 37 degC after 24 hrs by agar well diffusion method; settings: for zone of inhibition at 2000 µg/mL: read-out: DIZ
Bacillus subtilis [14] = assay: Antibacterial activity against Bacillus subtilis assessed as growth inhibition at 37 degC after overnight incubation by agar well diffusion method
Klebsiella aerogenes [15] = assay: Antibacterial activity against Klebsiella aerogenes assessed as growth inhibition at 37 degC after overnight incubation by agar well diffusion method
Escherichia coli [16] = assay: Antibacterial activity against Escherichia coli assessed as growth inhibition at 37 degC after overnight incubation by agar well diffusion method
Pseudomonas aeruginosa [17] = assay: Antibacterial activity against Pseudomonas aeruginosa assessed as growth inhibition at 37 degC after overnight incubation by agar well diffusion method
Proteus mirabilis [18] = assay: Antibacterial activity against Proteus mirabilis assessed as growth inhibition at 37 degC after overnight incubation by agar well diffusion method
Rattus norvegicus [19] = assay: Antiinflammatory activity in Wistar albino rat assessed as inhibition of carrageenan-induced paw edema at 50 mg/kg, po administered 30 mins prior to carrageenan challenge measured after 4 hrs by plethysmometer analysis
Summary of the method: (§1)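 Male Wistar albino rats, 200-250 g, five per group, fasted from 12 h before and during the test. Compounds were given orally at 50 mg/kg 30 min before sub-plantar injection of 0.1 ml 1% carrageenan in 0.9% saline into the left hind paw. Tween 80 vehicle controls. Paw volume was read by plethysmometer up to the tibiotarsal mark at 0-4 h. Results are mean ± SEM and % inhibition, ANOVA and Dunnett's test.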

Rattus norvegicus [20] = assay: Antiinflammatory activity in Wistar albino rat assessed as inhibition of carrageenan-induced paw edema at 50 mg/kg, po administered 30 mins prior to carrageenan challenge measured after 2 hrs by plethysmometer analysis; summary of the method: as §1
Rattus norvegicus [21] = assay: Antiinflammatory activity in Wistar albino rat assessed as inhibition of carrageenan-induced paw edema at 50 mg/kg, po administered 30 mins prior to carrageenan challenge measured after 3 hrs by plethysmometer analysis; summary of the method: as §1
Rattus norvegicus [22] = assay: Antiinflammatory activity in Wistar albino rat assessed as inhibition of carrageenan-induced paw edema at 50 mg/kg, po administered 30 mins prior to carrageenan challenge measured after 1 hr by plethysmometer analysis; summary of the method: as §1

SMILES | MIC [8] | MIC (Staphylococcus aureus [11]) | MIC (Bacillus subtilis [14]) | MIC (Klebsiella aerogenes [15]) | MIC (Escherichia coli [16]) | MIC (Pseudomonas aeruginosa [17]) | MIC (Proteus mirabilis [18]) | zone of inhibition at 2000 µg/mL (Staphylococcus aureus [5]) | zone of inhibition at 2000 µg/mL [6] | diameter of the inhibition zone (DIZ) (Proteus mirabilis [7]) | diameter of the inhibition zone (DIZ) (Pseudomonas aeruginosa [13]) | zone of inhibition at 2000 µg/mL (Proteus mirabilis [7]) | zone of inhibition at 2000 µg/mL (Escherichia coli [9]) | zone of inhibition at 2000 µg/mL (Klebsiella aerogenes [10]) | zone of inhibition at 2000 µg/mL (Bacillus subtilis [12]) | zone of inhibition at 2000 µg/mL (Pseudomonas aeruginosa [13]) | inhibition in vivo at 50 mg/kg (Rattus norvegicus [19]) | inhibition in vivo at 50 mg/kg (Rattus norvegicus [20]) | inhibition in vivo at 50 mg/kg (Rattus norvegicus [21]) | inhibition in vivo at 50 mg/kg (Rattus norvegicus [22]) | also measured
COc1ccc2c(c1)c(CC(=O)O)c(C)n2C(=O)c1ccc(Cl)cc1 [INDOMETHACIN] |  |  |  |  |  |  |  |  |  |  |  |  |  |  |  |  |  |  |  |  | inhibition in vivo at 10 mg/kg (Rattus norvegicus [1]): 80.9%; inhibition in vivo at 10 mg/kg (Rattus norvegicus [2]): 84.2%; inhibition in vivo at 10 mg/kg (Rattus norvegicus [3]): 94.4%; inhibition in vivo at 10 mg/kg (Rattus norvegicus [4]): 86.5%
O=c1oc2ccc(Br)cc2cc1-c1csc(N2N=C(c3ccc(Br)cc3)C[C@@]2(O)C(F)(F)F)n1 | 512 µg/mL (≈ 832 µM) | 128 µg/mL (≈ 208 µM) |  | 512 µg/mL (≈ 832 µM) | 256 µg/mL (≈ 416 µM) |  |  | 2.03 mm | 13.1 mm | inactive | inactive |  | 10 mm | 10.5 mm |  |  |  |  |  |  | diameter of the inhibition zone (DIZ) (Bacillus subtilis [12]): inactive
O=c1oc2ccccc2cc1-c1csc(N2N=C(c3ccc(Br)cc3)C[C@@]2(O)C(F)(F)F)n1 |  |  |  |  |  |  |  |  |  |  |  |  |  |  |  |  | 25.2% | 70.8% | 35.5% | 76.1% | 
O=c1oc2ccc(Br)cc2cc1-c1csc(N2N=C(c3ccc(Cl)cc3)C[C@@]2(O)C(F)(F)F)n1 | 512 µg/mL (≈ 897 µM) | 128 µg/mL (≈ 224 µM) | 512 µg/mL (≈ 897 µM) | 8 µg/mL (≈ 14 µM) |  | 128 µg/mL (≈ 224 µM) | 16 µg/mL (≈ 28 µM) | 2 mm | 12.5 mm |  |  | 15.1 mm |  | 13 mm | 10.3 mm | 8.1 mm |  |  |  |  | diameter of the inhibition zone (DIZ) (Escherichia coli [9]): inactive
O=c1oc2ccccc2cc1-c1csc(N2N=C(C(F)(F)F)C[C@@]2(O)C(F)(F)F)n1 |  |  |  |  |  |  |  |  |  |  |  |  |  |  |  |  | 37.9% | 79.2% | 64.8% | 83.1% | 
O=c1oc2ccccc2cc1-c1csc(N2N=C(c3ccc(Cl)cc3)C[C@@]2(O)C(F)(F)F)n1 | 64 µg/mL (≈ 130 µM) | 16 µg/mL (≈ 32.5 µM) | 512 µg/mL (≈ 1040 µM) | 8 µg/mL (≈ 16.3 µM) | 2 µg/mL (≈ 4.07 µM) | 32 µg/mL (≈ 65.1 µM) | 4 µg/mL (≈ 8.13 µM) | 4.5 mm | 15.1 mm |  |  | 15.2 mm | 13.1 mm | 10.1 mm | 15.7 mm | 8.1 mm | 55.4% | 82.5% | 48% | 77.5% | 
O=c1oc2ccc(Cl)cc2cc1-c1csc(N2N=C(C(F)(F)F)C[C@@]2(O)C(F)(F)F)n1 |  |  |  |  |  |  |  |  |  |  |  |  |  |  |  |  | 41.1% | 63.3% | 54.5% | 85.9% | 
O=c1oc2ccc(Cl)cc2cc1-c1csc(N2N=C(c3ccc(Cl)cc3)C[C@@]2(O)C(F)(F)F)n1 | 512 µg/mL (≈ 973 µM) | 64 µg/mL (≈ 122 µM) |  |  |  |  |  | 4.13 mm | 11.2 mm | inactive | inactive |  |  |  |  |  | 31.5% | 62.5% | 42.1% | 73.2% | diameter of the inhibition zone (DIZ) (Escherichia coli [9]): inactive; diameter of the inhibition zone (DIZ) (Klebsiella aerogenes [10]): inactive; diameter of the inhibition zone (DIZ) (Bacillus subtilis [12]): inactive

Further compounds by falling MIC [8], results first:

MIC [8] | MIC (Staphylococcus aureus [11]) | MIC (Bacillus subtilis [14]) | MIC (Klebsiella aerogenes [15]) | MIC (Escherichia coli [16]) | MIC (Pseudomonas aeruginosa [17]) | MIC (Proteus mirabilis [18]) | SMILES | zone of inhibition at 2000 µg/mL (Staphylococcus aureus [5]) | zone of inhibition at 2000 µg/mL [6] | diameter of the inhibition zone (DIZ) (Proteus mirabilis [7]) | diameter of the inhibition zone (DIZ) (Pseudomonas aeruginosa [13]) | zone of inhibition at 2000 µg/mL (Proteus mirabilis [7]) | zone of inhibition at 2000 µg/mL (Escherichia coli [9]) | zone of inhibition at 2000 µg/mL (Klebsiella aerogenes [10]) | zone of inhibition at 2000 µg/mL (Bacillus subtilis [12]) | zone of inhibition at 2000 µg/mL (Pseudomonas aeruginosa [13]) | inhibition in vivo at 50 mg/kg (Rattus norvegicus [19]) | inhibition in vivo at 50 mg/kg (Rattus norvegicus [20]) | inhibition in vivo at 50 mg/kg (Rattus norvegicus [21]) | inhibition in vivo at 50 mg/kg (Rattus norvegicus [22]) | also measured
512 µg/mL (≈ 897 µM) | 64 µg/mL (≈ 112 µM) |  |  |  |  |  | O=c1oc2ccc(Cl)cc2cc1-c1csc(N2N=C(c3ccc(Br)cc3)C[C@@]2(O)C(F)(F)F)n1 | 2.07 mm | 11.2 mm | inactive | inactive |  |  |  |  |  |  |  |  |  | diameter of the inhibition zone (DIZ) (Escherichia coli [9]): inactive; diameter of the inhibition zone (DIZ) (Klebsiella aerogenes [10]): inactive; diameter of the inhibition zone (DIZ) (Bacillus subtilis [12]): inactive
64 µg/mL (≈ 126 µM) | 32 µg/mL (≈ 62.8 µM) |  |  |  |  |  | O=c1oc2ccc(Cl)cc2cc1-c1csc(N2N=C(c3ccc(F)cc3)C[C@@]2(O)C(F)(F)F)n1 | 4.93 mm | 14 mm | inactive | inactive |  |  |  |  |  |  |  |  |  | diameter of the inhibition zone (DIZ) (Escherichia coli [9]): inactive; diameter of the inhibition zone (DIZ) (Klebsiella aerogenes [10]): inactive; diameter of the inhibition zone (DIZ) (Bacillus subtilis [12]): inactive
64 µg/mL (≈ 135 µM) | 32 µg/mL (≈ 67.3 µM) | 512 µg/mL (≈ 1080 µM) | 8 µg/mL (≈ 16.8 µM) | 2 µg/mL (≈ 4.21 µM) | 32 µg/mL (≈ 67.3 µM) | 4 µg/mL (≈ 8.41 µM) | O=c1oc2ccccc2cc1-c1csc(N2N=C(c3ccc(F)cc3)C[C@@]2(O)C(F)(F)F)n1 | 3.96 mm | 14 mm |  |  | 17 mm | 13 mm | 12.1 mm | 12 mm | 7.87 mm | 18% | 56.7% | 22.3% | 74.7% | 
64 µg/mL (≈ 115 µM) | 128 µg/mL (≈ 231 µM) | 512 µg/mL (≈ 924 µM) | 256 µg/mL (≈ 462 µM) | 512 µg/mL (≈ 924 µM) |  |  | O=c1oc2ccc(Br)cc2cc1-c1csc(N2N=C(c3ccc(F)cc3)C[C@@]2(O)C(F)(F)F)n1 | 1.87 mm | 14 mm | inactive | inactive |  | 11 mm | 11 mm | 12.4 mm |  |  |  |  |  | 
16 µg/mL (≈ 30.3 µM) | 64 µg/mL (≈ 121 µM) | 8 µg/mL (≈ 15.1 µM) | 512 µg/mL (≈ 969 µM) | 128 µg/mL (≈ 242 µM) | 128 µg/mL (≈ 242 µM) | 16 µg/mL (≈ 30.3 µM) | O=c1oc2ccc(Br)cc2cc1-c1csc(N2N=C(C(F)(F)F)C[C@@]2(O)C(F)(F)F)n1 | 3.13 mm | 20.1 mm |  |  | 17.2 mm | 11.9 mm | 11 mm | 25 mm | 9.13 mm |  |  |  |  | 
2 µg/mL (≈ 4.41 µM) | 2 µg/mL (≈ 4.41 µM) | 2 µg/mL (≈ 4.41 µM) | 2 µg/mL (≈ 4.41 µM) | 2 µg/mL (≈ 4.41 µM) | 2 µg/mL (≈ 4.41 µM) | 2 µg/mL (≈ 4.41 µM) | C=CC1=C(C(=O)O)N2C(=O)[C@@H](NC(=O)/C(=N\OCC(=O)O)c3csc(N)n3)[C@H]2SC1 [CEFIXIME] | 3.9 mm | 22 mm |  |  | 20 mm | 14.1 mm | 15 mm | 26 mm | 10 mm |  |  |  |  | 
